Experimental data gathered from unrelated publications.
Lines come from different studies, so protocols differ.

With `CS(=O)(=O)CCC#N` the Tmax was 2 h (human, plasma; oral, 100 mg, single dose, fasted).
For `CCc1nc2c(C)cc(N3CCN(CC(=O)N4CC(O)C4)CC3)cn2c1N(C)c1nc(-c2ccc(F)cc2)c(C#N)s1`, the Tmax was 2 h (human, plasma; oral, 1000 mg, fed, healthy volunteers).
For `CCc1nc(C(N)=O)c(Nc2ccc(N3CCC(N4CCN(C)CC4)CC3)c(OC)c2)nc1NC1CCOCC1`, the Tmax was 4.01 h (human, plasma; oral, 40 mg, multiple doses, patients).
`COc1ccc([C@@H]2CN(C(=O)[C@@H](O)CO)C[C@@]2(C)[C@@H](C)O)cc1OC1CN(c2ccc(C)cn2)C1` gave a Tmax of 1.5 h (human, plasma; oral, 0.5 mg, single dose, healthy volunteers).
`C[C@@H](Nc1cc(F)cc(F)c1)c1cc(C(=O)N(C)C)cc2c(=O)cc(N3CCOCC3)oc12` gave a Tmax of 1.21 h (human, plasma; oral, 300 mg, single dose, patients).
`CC(C)(Sc1ccncc1-c1ccc(C#N)c2ccccc12)C(=O)O` has a Tmax of 1 h (male human, plasma; oral, 10 mg, multiple doses, once daily).
`Cn1cc(-c2ccc(S(=O)(=O)[C@@H]3C[C@@H](C(=O)NC4(C#N)CC4)N(C(=O)C4(C(F)(F)F)CC4)C3)c(C(F)(F)F)c2)cn1` has a Tmax of 4 h (human, plasma; oral, 100 mg, single dose, fasted, healthy volunteers).
With `O=C(Nc1c(Cl)cncc1Cl)c1ccc(OC(F)F)c(OCC2CC2)c1` the Tmax was 0.5 h (human, plasma; oral, 0.375 mg, single dose).
`CC(C)(O)c1ccccc1-c1ccc2[nH]c(/C=C/c3ccc(C(F)(F)F)cc3)nc2c1` has a Tmax of 2.02 h (male human, plasma; oral, 225 mg, single dose, fasted).
The Tmax of `CC(C)n1cc(C#N)c2cc(-n3cc(C(=O)O)cn3)ccc21` is reported as 2.5 h (human, plasma; oral, 100 mg, multiple doses, once daily, steady state).
The Tmax of `c1cnc2ccc(Nc3nc(NC4CC4)c4nc[nH]c4n3)cc2c1` is reported as 5 h (human, plasma; oral, 50 mg/m², patients).
For `C=CC(=O)N(C)CCOc1c(N)ncnc1-c1cc(F)cc(NC(=O)c2ccc(C3CC3)cc2F)c1C`, the Tmax was 0.52 h (human, blood; oral, 5 mg, single dose, healthy volunteers).
With `C[C@@]1(c2cc(NC(=O)c3ccc(C#N)cn3)ccc2F)C=CSC(N)=N1` the Tmax was 1.25 h (human, plasma; oral, 3 mg, single dose).
`CO[C@@H]1[C@H](OC(=O)N2CC(CCN3CCOCC3)C2)CC[C@]2(CO2)[C@H]1[C@@]1(C)O[C@@H]1CC=C(C)C` gave a Tmax of 0.25 h (human, plasma; subcutaneous, 3.6 mg, single dose, healthy volunteers).
With `NS(=O)(=O)NCCNc1nonc1C(=NO)Nc1ccc(F)c(Br)c1` the Tmax was 2 h (human, plasma; oral, 300 mg, multiple doses, twice daily, steady state, patients).
`COc1cc(N2CCC(N3CCN(C)CC3)CC2)ccc1Nc1ncnc(Nc2ccccc2S(=O)(=O)C(C)C)n1` gave a Tmax of 2.99 h (human, plasma; oral, 50 mg, multiple doses, patients).
For `Cc1nc(NC(=O)N2CCC[C@H]2C(N)=O)sc1-c1ccnc(C(C)(C)C(F)(F)F)c1`, the Tmax was 2 h (human, plasma; oral, 400 mg, patients).
`C#C[C@]1(COP(=O)(O)OP(=O)(O)OP(=O)(O)O)O[C@@H](n2cnc3c(N)nc(F)nc32)C[C@@H]1O` gave a Tmax of 24 h (human, plasma; oral, 30 mg, single dose).
